According to ChEMBL document CHEMBL1126594, “Studies directed toward the design of orally active renin inhibitors. 1. Some factors influencing the absorption of small peptides” (J Med Chem, 1993):

Biological target: T1, Renin (Homo sapiens, UniProt P00797)
T1 sequence (P00797 whole entry): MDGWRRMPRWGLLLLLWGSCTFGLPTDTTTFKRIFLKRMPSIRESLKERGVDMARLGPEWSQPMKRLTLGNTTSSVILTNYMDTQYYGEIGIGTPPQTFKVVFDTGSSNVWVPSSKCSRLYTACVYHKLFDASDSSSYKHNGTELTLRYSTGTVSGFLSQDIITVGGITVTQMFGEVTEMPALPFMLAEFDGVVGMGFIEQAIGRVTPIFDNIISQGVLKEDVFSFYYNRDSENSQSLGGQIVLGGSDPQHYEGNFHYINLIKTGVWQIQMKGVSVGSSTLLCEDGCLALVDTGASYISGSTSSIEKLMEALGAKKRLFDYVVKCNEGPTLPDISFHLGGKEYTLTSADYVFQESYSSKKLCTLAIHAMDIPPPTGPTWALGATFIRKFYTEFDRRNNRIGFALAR
Assay: Inhibition of human plasma renin at pH 7.4
Assay type: cell-free
Settings: not given
Method in brief: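 Human plasma renin, pH 7.4; IC50 determined by the previously described method.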

Structure (SMILES)	IC50
CC(C)C[C@H](O)[C@H](O)[C@H](CC1CCCCC1)NC(=O)[C@H](Cc1cscn1)NC(=O)[C@H](Cc1ccccc1)N1CCOCC1	1600 nM
CC(C)C[C@H](O)[C@H](O)[C@H](CC1CCCCC1)NC(=O)[C@H](Cc1cscn1)NC(=O)[C@@H](CC(=O)CN1CCOCC1)Cc1ccccc1	25 nM
CC(C)C[C@H](O)[C@H](O)[C@H](CC1CCCCC1)NC(=O)[C@H](Cn1cccn1)NC(=O)[C@@H](CC(=O)N1CCN(C)CC1)Cc1ccccc1	18 nM
CC(C)C[C@H](O)[C@H](O)[C@H](CC1CCCCC1)NC(=O)[C@H](Cc1cscn1)NC(=O)[C@@H](CC(=O)N1CCN(C)CC1)Cc1ccccc1	18 nM
CCN1C[C@@H]([C@H](O)[C@H](CC2CCCCC2)NC(=O)[C@H](Cc2cscn2)NC(=O)[C@H](Cc2ccc(OC)cc2)NC(=O)CC(C)(C)N)OC1=O	39 nM
CCCC[C@H](NC(=O)[C@@H](CC(=O)N1CCN(C)CC1)Cc1ccccc1)C(=O)N[C@@H](CC1CCCCC1)[C@@H](O)[C@@H](O)CC(C)C	25 nM
CC(C)C[C@H](NC(=O)[C@@H](CC(=O)N1CCN(C)CC1)Cc1ccccc1)C(=O)N[C@@H](CC1CCCCC1)[C@@H](O)[C@@H](O)CC(C)C	37 nM
CC(C)C[C@H](O)[C@H](O)[C@H](CC1CCCCC1)NC(=O)[C@H](Cc1ccn[nH]1)NC(=O)[C@@H](CC(=O)N1CCN(C)CC1)Cc1ccccc1	2.8 nM
CC(C)C[C@H](O)[C@H](O)[C@H](CC1CCCCC1)NC(=O)[C@H](Cc1cn(C)cn1)NC(=O)[C@@H](CC(=O)N1CCOCC1)Cc1ccccc1	110 nM
CCN1C[C@@H]([C@H](O)[C@H](CC2CCCCC2)NC(=O)[C@H](Cc2cccs2)NC(=O)[C@H](Cc2ccc(OC)cc2)NC(=O)CC(C)(C)N)OC1=O	69 nM
COc1ccc(C[C@H](NC(=O)CC(C)(C)N)C(=O)N[C@@H](Cc2cccs2)C(=O)N[C@@H](CC2CCCCC2)[C@@H](O)[C@@H](O)CC(C)C)cc1	85 nM
CC(C)C[C@H](O)[C@H](O)[C@H](CC1CCCCC1)NC(=O)[C@H](Cc1ccn[nH]1)NC(=O)[C@@H](CC(=O)N1CCOCC1)Cc1ccccc1	3.5 nM
CC(C)C[C@H](O)[C@H](O)[C@H](CC1CCCCC1)NC(=O)[C@H](Cc1cccs1)NC(=O)[C@@H](CC(=O)N1CCN(C)CC1)Cc1ccccc1	110 nM

Tested on: not listed separately
Assay: Plasma level by the renin inhibition assay from samples taken at 10 minutes from systemic circulation by administering 10 mg/kg intraduodenally to the rat
Settings: not given

Structure (SMILES)	concentration at 10 min
CC(C)C[C@H](O)[C@H](O)[C@H](CC1CCCCC1)NC(=O)[C@H](Cc1cscn1)NC(=O)[C@H](Cc1ccccc1)N1CCOCC1	420 ng/mL
CC(C)C[C@H](O)[C@H](O)[C@H](CC1CCCCC1)NC(=O)[C@H](Cc1cscn1)NC(=O)[C@@H](CC(=O)CN1CCOCC1)Cc1ccccc1	190 ng/mL
CC(C)C[C@H](O)[C@H](O)[C@H](CC1CCCCC1)NC(=O)[C@H](Cn1cccn1)NC(=O)[C@@H](CC(=O)N1CCN(C)CC1)Cc1ccccc1	86 ng/mL
CCN1C[C@@H]([C@H](O)[C@H](CC2CCCCC2)NC(=O)[C@H](Cc2cscn2)NC(=O)[C@H](Cc2ccc(OC)cc2)NC(=O)CC(C)(C)N)OC1=O	83 ng/mL
CCCC[C@H](NC(=O)[C@@H](CC(=O)N1CCN(C)CC1)Cc1ccccc1)C(=O)N[C@@H](CC1CCCCC1)[C@@H](O)[C@@H](O)CC(C)C	260 ng/mL
CC(C)C[C@H](NC(=O)[C@@H](CC(=O)N1CCN(C)CC1)Cc1ccccc1)C(=O)N[C@@H](CC1CCCCC1)[C@@H](O)[C@@H](O)CC(C)C	380 ng/mL
CC(C)C[C@H](O)[C@H](O)[C@H](CC1CCCCC1)NC(=O)[C@H](Cc1ccn[nH]1)NC(=O)[C@@H](CC(=O)N1CCN(C)CC1)Cc1ccccc1	21 ng/mL
CC(C)C[C@H](O)[C@H](O)[C@H](CC1CCCCC1)NC(=O)[C@H](Cc1cn(C)cn1)NC(=O)[C@@H](CC(=O)N1CCOCC1)Cc1ccccc1	470 ng/mL
CCN1C[C@@H]([C@H](O)[C@H](CC2CCCCC2)NC(=O)[C@H](Cc2cccs2)NC(=O)[C@H](Cc2ccc(OC)cc2)NC(=O)CC(C)(C)N)OC1=O	16 ng/mL
COc1ccc(C[C@H](NC(=O)CC(C)(C)N)C(=O)N[C@@H](Cc2cccs2)C(=O)N[C@@H](CC2CCCCC2)[C@@H](O)[C@@H](O)CC(C)C)cc1	9 ng/mL

Tested on: not listed separately
Assay: Partition coefficient (logD7.4)
Settings: octanol/water, pH 7.4

Structure (SMILES)	logD
CC(C)C[C@H](O)[C@H](O)[C@H](CC1CCCCC1)NC(=O)[C@H](Cc1cscn1)NC(=O)[C@@H](CC(=O)CN1CCOCC1)Cc1ccccc1	3.91
CC(C)C[C@H](O)[C@H](O)[C@H](CC1CCCCC1)NC(=O)[C@H](Cn1cccn1)NC(=O)[C@@H](CC(=O)N1CCN(C)CC1)Cc1ccccc1	4.39
CCCC[C@H](NC(=O)[C@@H](CC(=O)N1CCN(C)CC1)Cc1ccccc1)C(=O)N[C@@H](CC1CCCCC1)[C@@H](O)[C@@H](O)CC(C)C	> 4.5
CC(C)C[C@H](O)[C@H](O)[C@H](CC1CCCCC1)NC(=O)[C@H](Cc1ccn[nH]1)NC(=O)[C@@H](CC(=O)N1CCN(C)CC1)Cc1ccccc1	4.02
CC(C)C[C@H](O)[C@H](O)[C@H](CC1CCCCC1)NC(=O)[C@H](Cc1cn(C)cn1)NC(=O)[C@@H](CC(=O)N1CCOCC1)Cc1ccccc1	3.71

Tested on: not listed separately
Assay: Plasma level by the renin inhibition assay from samples taken at 30 minutes from portal circulation by administering 10 mg/kg intraduodenally to the rat
Settings: not given

Structure (SMILES)	concentration at 0.5 h
CC(C)C[C@H](O)[C@H](O)[C@H](CC1CCCCC1)NC(=O)[C@H](Cc1cscn1)NC(=O)[C@H](Cc1ccccc1)N1CCOCC1	3300 ng/mL
CC(C)C[C@H](O)[C@H](O)[C@H](CC1CCCCC1)NC(=O)[C@H](Cc1cscn1)NC(=O)[C@@H](CC(=O)CN1CCOCC1)Cc1ccccc1	1800 ng/mL
CC(C)C[C@H](O)[C@H](O)[C@H](CC1CCCCC1)NC(=O)[C@H](Cn1cccn1)NC(=O)[C@@H](CC(=O)N1CCN(C)CC1)Cc1ccccc1	2300 ng/mL
CCN1C[C@@H]([C@H](O)[C@H](CC2CCCCC2)NC(=O)[C@H](Cc2cscn2)NC(=O)[C@H](Cc2ccc(OC)cc2)NC(=O)CC(C)(C)N)OC1=O	240 ng/mL
CCCC[C@H](NC(=O)[C@@H](CC(=O)N1CCN(C)CC1)Cc1ccccc1)C(=O)N[C@@H](CC1CCCCC1)[C@@H](O)[C@@H](O)CC(C)C	4600 ng/mL
CC(C)C[C@H](NC(=O)[C@@H](CC(=O)N1CCN(C)CC1)Cc1ccccc1)C(=O)N[C@@H](CC1CCCCC1)[C@@H](O)[C@@H](O)CC(C)C	1200 ng/mL
CC(C)C[C@H](O)[C@H](O)[C@H](CC1CCCCC1)NC(=O)[C@H](Cc1ccn[nH]1)NC(=O)[C@@H](CC(=O)N1CCN(C)CC1)Cc1ccccc1	27 ng/mL
CC(C)C[C@H](O)[C@H](O)[C@H](CC1CCCCC1)NC(=O)[C@H](Cc1cn(C)cn1)NC(=O)[C@@H](CC(=O)N1CCOCC1)Cc1ccccc1	3300 ng/mL
CCN1C[C@@H]([C@H](O)[C@H](CC2CCCCC2)NC(=O)[C@H](Cc2cccs2)NC(=O)[C@H](Cc2ccc(OC)cc2)NC(=O)CC(C)(C)N)OC1=O	45 ng/mL
COc1ccc(C[C@H](NC(=O)CC(C)(C)N)C(=O)N[C@@H](Cc2cccs2)C(=O)N[C@@H](CC2CCCCC2)[C@@H](O)[C@@H](O)CC(C)C)cc1	23 ng/mL

Tested on: not listed separately
Assay: Plasma level by the renin inhibition assay from samples taken at 10 minutes from portal circulation by administering 10 mg/kg intraduodenally to the rat
Settings: not given

Structure (SMILES)	concentration at 10 min
CC(C)C[C@H](O)[C@H](O)[C@H](CC1CCCCC1)NC(=O)[C@H](Cc1cscn1)NC(=O)[C@H](Cc1ccccc1)N1CCOCC1	2600 ng/mL
CC(C)C[C@H](O)[C@H](O)[C@H](CC1CCCCC1)NC(=O)[C@H](Cc1cscn1)NC(=O)[C@@H](CC(=O)CN1CCOCC1)Cc1ccccc1	2500 ng/mL
CC(C)C[C@H](O)[C@H](O)[C@H](CC1CCCCC1)NC(=O)[C@H](Cn1cccn1)NC(=O)[C@@H](CC(=O)N1CCN(C)CC1)Cc1ccccc1	2000 ng/mL
CCN1C[C@@H]([C@H](O)[C@H](CC2CCCCC2)NC(=O)[C@H](Cc2cscn2)NC(=O)[C@H](Cc2ccc(OC)cc2)NC(=O)CC(C)(C)N)OC1=O	880 ng/mL
CCCC[C@H](NC(=O)[C@@H](CC(=O)N1CCN(C)CC1)Cc1ccccc1)C(=O)N[C@@H](CC1CCCCC1)[C@@H](O)[C@@H](O)CC(C)C	3200 ng/mL
CC(C)C[C@H](NC(=O)[C@@H](CC(=O)N1CCN(C)CC1)Cc1ccccc1)C(=O)N[C@@H](CC1CCCCC1)[C@@H](O)[C@@H](O)CC(C)C	880 ng/mL
CC(C)C[C@H](O)[C@H](O)[C@H](CC1CCCCC1)NC(=O)[C@H](Cc1ccn[nH]1)NC(=O)[C@@H](CC(=O)N1CCN(C)CC1)Cc1ccccc1	53 ng/mL
CC(C)C[C@H](O)[C@H](O)[C@H](CC1CCCCC1)NC(=O)[C@H](Cc1cn(C)cn1)NC(=O)[C@@H](CC(=O)N1CCOCC1)Cc1ccccc1	4900 ng/mL
CCN1C[C@@H]([C@H](O)[C@H](CC2CCCCC2)NC(=O)[C@H](Cc2cccs2)NC(=O)[C@H](Cc2ccc(OC)cc2)NC(=O)CC(C)(C)N)OC1=O	13 ng/mL
COc1ccc(C[C@H](NC(=O)CC(C)(C)N)C(=O)N[C@@H](Cc2cccs2)C(=O)N[C@@H](CC2CCCCC2)[C@@H](O)[C@@H](O)CC(C)C)cc1	23 ng/mL

Tested on: not listed separately
Assay: Plasma level by the renin inhibition assay from samples taken at 30 minutes from systemic circulation by administering 10 mg/kg intraduodenally to the rat
Settings: not given

Structure (SMILES)	concentration at 0.5 h
CC(C)C[C@H](O)[C@H](O)[C@H](CC1CCCCC1)NC(=O)[C@H](Cc1cscn1)NC(=O)[C@H](Cc1ccccc1)N1CCOCC1	890 ng/mL
CC(C)C[C@H](O)[C@H](O)[C@H](CC1CCCCC1)NC(=O)[C@H](Cc1cscn1)NC(=O)[C@@H](CC(=O)CN1CCOCC1)Cc1ccccc1	380 ng/mL
CC(C)C[C@H](O)[C@H](O)[C@H](CC1CCCCC1)NC(=O)[C@H](Cn1cccn1)NC(=O)[C@@H](CC(=O)N1CCN(C)CC1)Cc1ccccc1	140 ng/mL
CCN1C[C@@H]([C@H](O)[C@H](CC2CCCCC2)NC(=O)[C@H](Cc2cscn2)NC(=O)[C@H](Cc2ccc(OC)cc2)NC(=O)CC(C)(C)N)OC1=O	24 ng/mL
CCCC[C@H](NC(=O)[C@@H](CC(=O)N1CCN(C)CC1)Cc1ccccc1)C(=O)N[C@@H](CC1CCCCC1)[C@@H](O)[C@@H](O)CC(C)C	650 ng/mL
CC(C)C[C@H](NC(=O)[C@@H](CC(=O)N1CCN(C)CC1)Cc1ccccc1)C(=O)N[C@@H](CC1CCCCC1)[C@@H](O)[C@@H](O)CC(C)C	620 ng/mL
CC(C)C[C@H](O)[C@H](O)[C@H](CC1CCCCC1)NC(=O)[C@H](Cc1ccn[nH]1)NC(=O)[C@@H](CC(=O)N1CCN(C)CC1)Cc1ccccc1	22 ng/mL
CC(C)C[C@H](O)[C@H](O)[C@H](CC1CCCCC1)NC(=O)[C@H](Cc1cn(C)cn1)NC(=O)[C@@H](CC(=O)N1CCOCC1)Cc1ccccc1	320 ng/mL
CCN1C[C@@H]([C@H](O)[C@H](CC2CCCCC2)NC(=O)[C@H](Cc2cccs2)NC(=O)[C@H](Cc2ccc(OC)cc2)NC(=O)CC(C)(C)N)OC1=O	32 ng/mL
COc1ccc(C[C@H](NC(=O)CC(C)(C)N)C(=O)N[C@@H](Cc2cccs2)C(=O)N[C@@H](CC2CCCCC2)[C@@H](O)[C@@H](O)CC(C)C)cc1	6 ng/mL
